{"data": "Assay results gathered from unrelated publications", "note": "Lines come from different studies, so protocols differ."}
{"Compound": "Cn1nnc2c(C(N)=O)ncn2c1=O", "cell line": "U-87 MG", "effect on": "cell growth or viability", "technique": "trypan blue", "time": "72 h", "IC50 [nM]": 50000}
{"Compound": "O=C(CCO)NCc1ccccc1", "cell line": "DH82", "effect on": "PGE2 release", "mode": "inhibitor", "technique": "ELISA", "time": "24 h", "setting": "LPS-stimulated", "IC50 [nM]": 49400}
{"Compound": "CCCOc1nc(-c2cccc(O)c2)cc(-c2cc3cc(Cl)ccc3nc2N2CCOCC2)c1C#N", "cell line": "NFS-60", "effect on": "cell growth or viability", "technique": "MTT", "time": "72 h", "IC50 [nM]": 244}
{"Compound": "CCNCCCn1c2c(c3cc(OC)c(OC)cc3c1=O)C(=O)c1cc3c(nc1-2)OCO3", "cell line": "Raji", "effect on": "cell growth or viability", "technique": "MTS", "time": "72 h", "IC50 [nM]": 125}
{"Compound": "COc1ccc(-c2cc(-c3ccccc3Cl)c3c(=O)n(C)c(=O)n(C)c3n2)cc1", "cell line": "HCT-116", "effect on": "cell growth or viability", "technique": "MTT", "time": "48 h", "IC50 [nM]": 14100}
{"Compound": "NCCC(=O)NCc1ccccc1", "cell line": "DH82", "effect on": "PGE2 release", "mode": "inhibitor", "technique": "ELISA", "time": "24 h", "setting": "LPS-stimulated", "IC50 [nM]": 122000}
{"Compound": "COc1cc2c(cc1OC)-c1cc3ccc(OC)c(OCCN)c3c[n+]1CC2", "cell line": "PC-9", "effect on": "cell growth or viability", "technique": "MTT", "time": "72 h", "IC50 [nM]": "> 80000"}
{"Compound": "CC1(C)CCC(CN2CCN(c3ccc(C(=O)NS(=O)(=O)c4ccc(NCC5CCOCC5)c([N+](=O)[O-])c4)c(Oc4cnc5[nH]ccc5c4)c3)CC2)=C(c2ccc(Cl)cc2)C1", "cell line": "DOHH-2", "effect on": "cell growth or viability", "technique": "ATP luminescence", "time": "48 h", "IC50 [nM]": 77}
{"Compound": "COCCC(=O)NCc1ccccc1", "cell line": "DH82", "effect on": "PGE2 release", "mode": "inhibitor", "technique": "ELISA", "time": "24 h", "setting": "LPS-stimulated", "IC50 [nM]": 126000}
{"Compound": "Nc1n[nH]c2nc(-c3cccc(O)c3)cc(-c3cc4cc(Cl)ccc4nc3N3CCOCC3)c12", "cell line": "NFS-60", "effect on": "cell growth or viability", "technique": "MTT", "time": "72 h", "IC50 [nM]": 160}
{"Compound": "COc1cc2c3c(n(CCCNCCO)c(=O)c2cc1OC)-c1nc2c(cc1C3=O)OCO2", "cell line": "Raji", "effect on": "cell growth or viability", "technique": "MTS", "time": "72 h", "IC50 [nM]": 132}
{"Compound": "COc1ccc(-c2cc(-c3ccc(Br)cc3)c3c(=O)n(C)c(=O)n(C)c3n2)cc1", "cell line": "HCT-116", "effect on": "cell growth or viability", "technique": "MTT", "time": "48 h", "IC50 [nM]": 10800}
{"Compound": "C=C(F)C(=O)N1CCN(c2nc(OC[C@@H]3CCCN3C)nc3c2CCN(c2cccc4cccc(Cl)c24)C3)C[C@@H]1CC#N", "cell line": "PC-9", "effect on": "cell growth or viability", "technique": "ATP luminescence", "IC50 [nM]": 2010}
{"Compound": "Cc1c(C(=O)O)ccc2c3n(nc12)[C@@H]1[C@H](C3)N(CC2CC2)[C@@]2(C(=O)Nc3cc(Cl)ccc32)[C@H]1c1cccc(Cl)c1F", "cell line": "SK-OV-3", "effect on": "cell growth or viability", "technique": "ATP luminescence", "IC50 [nM]": "> 50000"}
{"Compound": "COc1cc2c3c(n(CCCN4CCOCC4)c(=O)c2cc1OC)-c1nc2c(cc1C3=O)OCO2", "cell line": "Raji", "effect on": "cell growth or viability", "technique": "MTS", "time": "72 h", "IC50 [nM]": 374}
{"Compound": "NC(=O)c1ccncc1", "cell line": "DH82", "effect on": "NO release", "mode": "inhibitor", "technique": "Griess", "time": "24 h", "setting": "LPS-stimulated", "IC50 [nM]": "> 200000"}
{"Compound": "CCOc1nc(-c2cccc(O)c2)cc(-c2cc3cc(Cl)ccc3nc2N2CCOCC2)c1C#N", "cell line": "NFS-60", "effect on": "cell growth or viability", "technique": "MTT", "time": "72 h", "IC50 [nM]": 113}
{"Compound": "O=C(CCNNC(=O)c1ccncc1)NCc1ccccc1", "cell line": "DH82", "effect on": "NO release", "mode": "inhibitor", "technique": "Griess", "time": "24 h", "setting": "LPS-stimulated", "IC50 [nM]": "> 200000"}
{"Compound": "CN1Cc2c(N)cccc2C(=O)N1C1CCC(=O)NC1=O (stereo not shown)", "cell line": "NCI-H929", "effect on": "cell growth or viability", "technique": "CCK-8", "time": "96 h", "IC50 [nM]": "< 330"}
